Data: ChEMBL document CHEMBL3108700, “Designing anti-inflammatory drugs from parasitic worms: a synthetic small molecule analogue of the Acanthocheilonema viteae product ES-62 prevents development of collagen-induced arthritis” (J Med Chem, 2013)
Activity calls are given as the source filed them. Unless noted, no cut-off for these calls is given here.

Legend:
[1] = target: T1, Toll-like receptor 4 (Mus musculus) (UniProt Q9QUK6); test: Inhibition of TLR4 in ovalbumin pulsed BALB/c mouse BMDC co-cultured with DO-11.10 CD4+ T cells assessed as reduction of LPS-induced IL-17 production at 5 ug/mL after 3 days by ELISA; format: cell-based; conditions: T-cell
T1 sequence (whole entry): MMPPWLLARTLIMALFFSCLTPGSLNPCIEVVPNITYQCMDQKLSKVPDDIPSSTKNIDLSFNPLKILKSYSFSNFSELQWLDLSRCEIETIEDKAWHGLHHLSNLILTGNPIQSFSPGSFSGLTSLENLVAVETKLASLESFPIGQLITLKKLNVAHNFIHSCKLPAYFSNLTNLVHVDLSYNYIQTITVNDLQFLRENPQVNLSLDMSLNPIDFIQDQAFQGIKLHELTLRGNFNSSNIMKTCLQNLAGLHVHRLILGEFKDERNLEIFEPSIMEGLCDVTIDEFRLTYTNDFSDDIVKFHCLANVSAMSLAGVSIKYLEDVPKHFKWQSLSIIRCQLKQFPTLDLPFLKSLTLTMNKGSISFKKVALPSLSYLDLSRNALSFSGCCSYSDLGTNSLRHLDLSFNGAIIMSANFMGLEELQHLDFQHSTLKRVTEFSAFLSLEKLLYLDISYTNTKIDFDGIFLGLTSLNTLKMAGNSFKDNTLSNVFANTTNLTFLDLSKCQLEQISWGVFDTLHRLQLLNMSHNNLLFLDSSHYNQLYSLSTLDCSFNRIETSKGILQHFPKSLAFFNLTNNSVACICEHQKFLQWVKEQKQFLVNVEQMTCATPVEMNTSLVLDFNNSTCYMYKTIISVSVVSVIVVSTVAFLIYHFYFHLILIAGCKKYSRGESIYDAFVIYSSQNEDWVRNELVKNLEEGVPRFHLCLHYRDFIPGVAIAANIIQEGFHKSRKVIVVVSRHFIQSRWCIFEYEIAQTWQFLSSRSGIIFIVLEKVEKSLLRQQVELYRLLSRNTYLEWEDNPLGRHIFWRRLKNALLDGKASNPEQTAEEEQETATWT
Method in brief: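 BALB/c bone marrow DCs ± compound (5 μg/mL) were treated ± S. minnesota LPS and pulsed with OVA peptide (0–300 nM). They were cocultured 3 days with naive CD4+CD62L+ DO.11.10 T cells, and IL-17A was measured by ELISA. Values are mean ± SD of duplicates from two experiments.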

Mus musculus [2] = test: Antiinflammatory activity in DBA/1 mouse collagen-induced arthritis model assessed as reduction in number of PMA/ionomycin-stimulated CD4+ T cells expressing IFNgamma at 50 ug/kg, sc administered 2 days prior to collagen challenge continued till day 21 post collagen challenge by flow cytometric analysis relative to control; format: functional, organism-based; conditions: T-cell
Method in brief: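 CIA mice given test agent (1 μg/dose) or PBS subcutaneously on days −2, 0 and 21. Draining lymph node cells (10^6/mL) in complete RPMI were stimulated ± 50 ng/mL PMA plus 500 ng/mL ionomycin, with 10 μg/mL brefeldin A for 5 h at 37 °C. Cells were surface-stained for CD4, CD8 and γδ, fixed and permeabilized, then stained for intracellular IFNγ and IL-17A. Gating used isotype controls. Cell numbers per individual mouse; naive n = 7, treated groups n = 13.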

Mus musculus [3] = test: Antiinflammatory activity in DBA/1 mouse collagen-induced arthritis model assessed as reduction in number of CD8+ T cells at 50 ug/kg, sc administered 2 days prior to collagen challenge continued till day 21 post collagen challenge; format: functional, organism-based; conditions: T-cell
Method in brief: (§1)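 Dosing was 1 μg/dose or PBS given subcutaneously on days −2, 0 and 21 of CIA. Total, CD4+, CD8+ and γδ T cell numbers in draining lymph nodes were counted by flow cytometry for each mouse. Naive mice not exposed to collagen served as a further control (naive n = 7; PBS and treated n = 13).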

Mus musculus [4] = test: Antiinflammatory activity in DBA/1 mouse collagen-induced arthritis model assessed as reduction in number of CD4+ T cells at 50 ug/kg, sc administered 2 days prior to collagen challenge continued till day 21 post collagen challenge; format: functional, organism-based; conditions: T-cell; method in brief: as §1
TLR2/TLR6 (Mus musculus) = TLR2/TLR6 (Mus musculus) (UniProt Q9QUN7+Q9EPW9); test: Inhibition of TLR2/6 in BALB/c mouse BMDM assessed as downregulation of BLP-stimulated IL-6 level at 5 ug/ml preincubated for 18 hrs followed by BLP challenge measured after 24 hrs by ELISA relative to control; format: protein-complex assay
Method in brief: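 BALB/c male bone marrow macrophages were differentiated 7 days with L929 supernatant (≥99% CD11b+/F4/80+). Cells were plated at 2 × 10^5/well in triplicate, rested overnight, and given compounds at 5 μg/mL for 18 h. They were then stimulated with 100 ng/mL S. minnesota LPS, 10 ng/mL Pam3CSK4 (BLP) or 0.01 μM CpG for 24 h. Supernatant IL-12p40 and IL-6 were measured by ELISA (sensitivity 16 pg/mL).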

`CN(C)CCS(=O)(=O)Cc1ccc(Br)cc1` was tested, and the inhibition [1] was “Active”, the Activity (Mus musculus [2]) was “Active” and the Activity (Mus musculus [3]) was “Active”. For the same compound, the Activity (Mus musculus [4]) was “Active” and the inhibition (TLR2/TLR6 (Mus musculus)) was “inactive”.
